From the RNAGym collection of RNA variant scans (doi:10.1126/science.aae0568)
Variants at the floor of the assay were thinned out.

B1: tRNA (parent)
chain: GUUCCGUUGGCGUAAUGGUAACGCGUCUCCCUCCUAAGGAGAAGACUGCGGGUUCGAGUCCCGUACGGAACG

Variants of: B1
Test: yeast fitness relative to wild type (ratio to wild type); higher = fitter; tRNA-Arg(CCU), competitive growth, 37 C, YPD
In short: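 Gene amplicons from the start population and from each of six end populations were read by 100-nucleotide paired-end sequencing. Those end populations came from pooled Saccharomyces cerevisiae strains carrying tRNA-Arg(CCU) gene variants at the native locus, competed in YPD at 37°C for 24 hours. Fitness relative to wild type was worked out from changes in genotype frequencies. Genotypes needed ≥ 100 starting reads, and estimates < 0.5 were set to 0.5.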

Row | Variant | yeast fitness
1 | G25C U26G A40U C46G A70U | ≤ 0.5
2 | G25C U26G C46G | 0.576
3 | G25C U26G C46G A69U | 0.521
4 | G25C U26G C46G A70U | 0.62
5 | G25C U26G C46G C60G | ≤ 0.5
6 | G25C U26G C46G C61A A70U | ≤ 0.5
7 | G25C U26G G51C | ≤ 0.5
8 | G25C U28A C33A | 0.539
9 | G25C U28C C55A | 0.539
10 | G25C U28C U59C | 0.694
11 | G25C U32A A40C | ≤ 0.5
12 | G25C U32A C60A | ≤ 0.5
13 | G25C U32C A37G A69G A70G | ≤ 0.5
14 | G25C U32C C46U G50A | 0.667
15 | G25C U32C G41A | ≤ 0.5
16 | G25C U32G A65G | ≤ 0.5
17 | G25C U32G G44A C46G | ≤ 0.5
18 | G25C U35A | 0.604
19 | G25C U35A A37U G67A A70G | ≤ 0.5
20 | G25C U35C | 0.862
21 | G25C U35C A42C C46A G48C C61A | ≤ 0.5

Row | Variant | yeast fitness
22 | G25C U47C | 0.954
23 | G25C U47C G63A A65C | ≤ 0.5
24 | G25C U47G G52A | 0.549
25 | G25C U53C G58A | 0.605
26 | G25C U59C | 0.932
27 | G25C U59G | 0.678
28 | G25C U64A | 0.709
29 | G25U | 0.937
30 | G25U A36U | 0.531
31 | G25U A36U C49U | ≤ 0.5
32 | G25U A36U G56C A65C | 0.521
33 | G25U A36U G56C U64C A65C | ≤ 0.5
34 | G25U A45C C62A | 0.777
35 | G25U C27A G41A C62U | ≤ 0.5
36 | G25U C29A G56C | ≤ 0.5
37 | G25U C30U A40U | ≤ 0.5
38 | G25U C34G C55G U59C C60U G67U | ≤ 0.5
39 | G25U G44C | 0.647
40 | G25U U59C | 0.657
41 | U26A | 0.996
42 | U26A A36C C61U | ≤ 0.5

Row | Variant | yeast fitness
43 | U26A A36G A37G C46G C49U U54C A70G | 0.754
44 | U26A A36G G56C | ≤ 0.5
45 | U26A A37C A57U | ≤ 0.5
46 | U26A A37C C61A | ≤ 0.5
47 | U26A A37G G48A C49G | ≤ 0.5
48 | U26A A40C | 0.755
49 | U26A A40C G41A G58A | 0.655
50 | U26A A40C U64C C66A | ≤ 0.5
51 | U26A A40G C49G C61A | 0.626
52 | U26A A40G C62U | 0.567
53 | U26A A40U A69U | 0.699
54 | U26A A40U G58A A70C | ≤ 0.5
55 | U26A A42C C49U C60G C66A | 0.733
56 | U26A A42C U59G | ≤ 0.5
57 | U26A A42U | 0.981
58 | U26A A43C A45U A65C | ≤ 0.5
59 | U26A A43C A45U C55U A65C | ≤ 0.5
60 | U26A A43C G52U C55A | ≤ 0.5
61 | U26A A43G | 0.832
62 | U26A A43G G51C A69U | 0.566
63 | U26A A43U A69U | 0.695

Row | Variant | yeast fitness
64 | U26A A43U A70U | 0.838
65 | U26A A43U G68A | ≤ 0.5
66 | U26A A45C | 0.698
67 | U26A A45G | 0.882
68 | U26A A45G U54C | 0.52
69 | U26A A57G | 0.973
70 | U26A A57U | 0.802
71 | U26A A65G | 0.822
72 | U26A A65U | 0.829
73 | U26A A65U G67A | 0.62
74 | U26A A69C | 1.06
75 | U26A A69U | 1.03
76 | U26A A70C | 0.928
77 | U26A C27G | 0.57
78 | U26A C27G C30G A36U G38C C46U C49G A65U | 0.573
79 | U26A C27G C31G G38C | ≤ 0.5
80 | U26A C27G C31U C46A A65C G68A | 0.626
81 | U26A C27G C62A | ≤ 0.5
82 | U26A C27U C33G A36U G50A | ≤ 0.5
83 | U26A C27U C46G | 1
84 | U26A C27U C49A U64C | ≤ 0.5
